According to article PMC6528680 (Journal of natural products, 2019):
Where two headings read alike, the source gives them in different places. Marks after values point to notes of the source that are not given here.

Key:
RAW 264.7 cells = experiment: RAW 264.7 cell viability; assay type: cell-based, murine; conditions: at approximately 3 μM; data not shown
[1] = assay type: in vivo; conditions: C57BL/6J mice
[2] = assay type: in vivo, mice (C57BL/6J, C3H/HeJ)
Outline: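 Oral gavage of 500 mg/kg in DMSO to C57BL/6J and C3H/HeJ mice (n=3–4/group), with sampling at 30 min under isoflurane. Marrow pellets were suspended in 50 mM sodium acetate pH 5 for 2 h on ice and centrifuged. Serum was acidified to pH 5 with HCl before HLB extraction and LC/MS. Marrow concentrations were corrected to pellet volume, assuming density 1.06 g/ml. Mean ± SEM.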

[3] = assay type: in vivo, mice (C57BL/6J, C3H/HeJ, mps/mps)
Outline: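 Test compound dosed IP at 100 mg/kg in DMSO to 15-week female BL/6J, female HeJ and male mps/mps mice (n=3–5/group). Blood and marrow were taken under isoflurane at 20 min. Marrow pellets were resuspended in 50 mM sodium acetate pH 5 and held 2 h on ice, then supernatants were kept. Serum was acidified to pH 5, and aglycone and glucuronide were measured by HLB solid-phase extraction and LC/MS. Mean ± SEM.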

recombinant human GUSB = molecular target: T1, recombinant human GUSB (Homo sapiens, UniProt P08236); experiment: GUSB-specificity of substrate deconjugation; assay type: biochemical; conditions: 37°C, 50 mM sodium acetate buffer pH 5
T1 sequence (P08236 23-651): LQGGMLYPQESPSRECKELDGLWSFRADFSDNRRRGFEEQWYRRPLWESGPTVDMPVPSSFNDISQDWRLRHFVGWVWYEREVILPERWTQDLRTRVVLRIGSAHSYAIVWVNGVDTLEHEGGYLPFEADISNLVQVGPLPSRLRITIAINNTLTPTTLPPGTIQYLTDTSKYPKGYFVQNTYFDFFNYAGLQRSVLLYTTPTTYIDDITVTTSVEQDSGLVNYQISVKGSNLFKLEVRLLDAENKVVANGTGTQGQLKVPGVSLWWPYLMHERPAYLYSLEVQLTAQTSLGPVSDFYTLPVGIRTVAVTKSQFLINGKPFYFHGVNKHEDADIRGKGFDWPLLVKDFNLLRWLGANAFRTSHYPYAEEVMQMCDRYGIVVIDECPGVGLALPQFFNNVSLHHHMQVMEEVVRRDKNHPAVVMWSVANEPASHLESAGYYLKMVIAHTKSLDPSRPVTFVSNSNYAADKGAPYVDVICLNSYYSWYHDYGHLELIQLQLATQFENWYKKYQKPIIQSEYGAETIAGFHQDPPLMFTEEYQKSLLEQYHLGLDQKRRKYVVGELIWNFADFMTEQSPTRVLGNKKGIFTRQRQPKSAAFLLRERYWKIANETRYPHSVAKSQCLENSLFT
Outline: (§1)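 Recombinant human GUSB, HPSE or KL, normalized to molarity, was incubated 30–60 min at 37°C in 50 mM sodium acetate pH 5 with 4-methylumbelliferyl-glucuronide or phenolphthalein-glucuronide at above-Km concentrations. Reactions were quenched. Product was quantified against 4-MU or phenolphthalein standard curves by fluorescence (Ex 360/Em 470 nm) or absorbance at 540 nm. Rates are given as nmol product per enzyme amount per min.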

recombinant human KL = molecular target: T2, recombinant human KL (Homo sapiens, UniProt Q9UEF7); experiment: GUSB-specificity of substrate deconjugation; assay type: biochemical; conditions: 37°C, 50 mM sodium acetate buffer pH 5
T2 sequence (Q9UEF7 34-1012): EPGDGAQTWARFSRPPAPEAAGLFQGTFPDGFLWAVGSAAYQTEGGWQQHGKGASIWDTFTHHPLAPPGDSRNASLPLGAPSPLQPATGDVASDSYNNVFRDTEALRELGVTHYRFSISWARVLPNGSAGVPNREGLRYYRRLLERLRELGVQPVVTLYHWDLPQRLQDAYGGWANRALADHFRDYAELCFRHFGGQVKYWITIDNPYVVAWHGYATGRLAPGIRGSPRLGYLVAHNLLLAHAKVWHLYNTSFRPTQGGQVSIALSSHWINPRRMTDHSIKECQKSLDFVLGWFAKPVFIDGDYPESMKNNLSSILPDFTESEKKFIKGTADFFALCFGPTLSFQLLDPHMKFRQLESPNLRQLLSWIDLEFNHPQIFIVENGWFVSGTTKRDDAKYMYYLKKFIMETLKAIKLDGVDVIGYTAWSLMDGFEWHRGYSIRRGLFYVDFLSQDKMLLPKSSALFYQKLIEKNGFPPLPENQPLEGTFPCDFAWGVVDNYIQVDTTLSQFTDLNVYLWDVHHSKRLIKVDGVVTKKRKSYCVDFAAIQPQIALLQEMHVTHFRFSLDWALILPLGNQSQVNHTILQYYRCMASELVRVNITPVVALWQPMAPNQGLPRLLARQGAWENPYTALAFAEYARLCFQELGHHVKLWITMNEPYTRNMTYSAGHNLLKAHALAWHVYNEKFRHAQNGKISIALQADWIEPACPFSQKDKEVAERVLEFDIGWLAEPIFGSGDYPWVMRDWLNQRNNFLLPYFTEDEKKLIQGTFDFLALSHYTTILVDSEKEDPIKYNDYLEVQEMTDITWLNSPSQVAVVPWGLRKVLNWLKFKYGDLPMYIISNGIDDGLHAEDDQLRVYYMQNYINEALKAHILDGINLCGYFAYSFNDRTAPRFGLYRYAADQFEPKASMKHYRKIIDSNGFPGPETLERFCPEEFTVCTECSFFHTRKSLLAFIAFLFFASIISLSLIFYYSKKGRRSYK
Outline: as §1

recombinant human HPSE = molecular target: T3, recombinant human HPSE (Homo sapiens, UniProt Q9Y251); experiment: GUSB-specificity of substrate deconjugation; assay type: biochemical; conditions: 37°C, 50 mM sodium acetate buffer pH 5
T3 sequence (Q9Y251 158-543 limits assumed): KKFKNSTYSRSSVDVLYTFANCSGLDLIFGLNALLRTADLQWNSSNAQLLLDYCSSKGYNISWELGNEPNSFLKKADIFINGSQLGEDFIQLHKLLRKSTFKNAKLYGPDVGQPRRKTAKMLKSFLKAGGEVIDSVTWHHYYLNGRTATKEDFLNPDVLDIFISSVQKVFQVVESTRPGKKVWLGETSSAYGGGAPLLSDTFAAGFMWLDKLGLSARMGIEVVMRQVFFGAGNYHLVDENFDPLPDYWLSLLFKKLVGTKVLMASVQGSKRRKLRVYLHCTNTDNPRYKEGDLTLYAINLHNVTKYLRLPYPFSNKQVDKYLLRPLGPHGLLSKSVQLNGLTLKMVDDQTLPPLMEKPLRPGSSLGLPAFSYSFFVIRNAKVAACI
T3 sequence (Q9Y251 36-109 limits assumed): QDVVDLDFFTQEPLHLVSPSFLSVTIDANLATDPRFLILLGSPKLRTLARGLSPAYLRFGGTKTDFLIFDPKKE
Outline: as §1

GUSB [4] = molecular target: T4, GUSB (Mus musculus, UniProt P12265); assay type: in vivo, C57BL/6J mice; conditions: SL 1 g/kg IP 1 h before oral curcumin 500 mg/kg
T4 sequence (P12265 23-648): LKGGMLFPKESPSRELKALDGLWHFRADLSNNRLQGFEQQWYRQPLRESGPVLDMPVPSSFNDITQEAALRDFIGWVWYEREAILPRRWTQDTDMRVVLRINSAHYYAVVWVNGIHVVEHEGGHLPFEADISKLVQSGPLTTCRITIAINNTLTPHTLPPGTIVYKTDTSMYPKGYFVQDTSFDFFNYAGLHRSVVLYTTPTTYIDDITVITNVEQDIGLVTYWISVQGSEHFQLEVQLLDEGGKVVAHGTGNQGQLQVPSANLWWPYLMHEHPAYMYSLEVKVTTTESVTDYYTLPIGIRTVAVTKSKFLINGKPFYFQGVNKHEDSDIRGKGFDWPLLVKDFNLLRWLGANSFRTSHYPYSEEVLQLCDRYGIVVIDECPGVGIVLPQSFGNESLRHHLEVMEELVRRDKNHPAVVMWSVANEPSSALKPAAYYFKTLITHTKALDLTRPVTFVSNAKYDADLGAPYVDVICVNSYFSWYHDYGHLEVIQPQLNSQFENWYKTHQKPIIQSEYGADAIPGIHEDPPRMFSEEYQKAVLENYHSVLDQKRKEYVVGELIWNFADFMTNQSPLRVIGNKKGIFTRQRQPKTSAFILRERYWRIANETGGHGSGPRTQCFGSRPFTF
Outline: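 Mice were pretreated with saccharolactone (1 g/kg in saline, IP) 1 h before oral gavage of 500 mg/kg curcumin in DMSO. Serum (clotted 10 min RT, 8,000 g 10 min) and marrow were taken at 30 min. Marrow was resuspended in 50 mM sodium acetate pH 5 and held 2 h on ice. Aglycone curcumin and curcumin-glucuronide were measured by LC/MS after HLB extraction.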

GUSB [5] = molecular target: T4, GUSB; experiment: Ex vivo saccharolactone added to marrow suspensions from curcumin-treated mice; assay type: biochemical, C57BL/6J mice; conditions: 10 mM SL in sodium acetate buffer
Outline: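 Female 4-week C57BL/6J mice were gavaged with 500 mg/kg oral curcumin in DMSO. Leg marrow was spun out (10,000 g, 15 s) at 30 min and resuspended in 50 mM sodium acetate pH 5 with or without 10 mM saccharolactone. It was held 2 h on ice, then supernatants were taken. Aglycone and glucuronide were quantified by LC/MS (HLB extraction, C18, SRM) as % of total curcumin. n=3–4/group.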

GUSB [6] = molecular target: T4, GUSB; assay type: biochemical, C57BL/6NJ mice; conditions: SL 10 mM, 10 μM curcumin-glucuronide, 2 h, 37°C

Q: What does the source list for `COc1cc(/C=C/C(=O)CC(=O)/C=C/c2ccc(O)c(OC)c2)ccc1O` [aglycone curcumin, curcumin]?
A: Effect on RAW 264.7 cell viability (RAW 264.7 cells): did not alter; Aglycone curcumin as share of total curcumin in serum ([1]; 30 min post oral dose, n=11): 0.24% ± 0.07%; Aglycone curcumin as share of total curcumin in lyophilized whole bone marrow ([1]; post oral dose, n=8): 0.77% ± 0.21%; Aglycone curcumin as share of total curcumin in perfusing serum ([2]; 30 min post oral dose, C57BL/6J): 0.1–0.2 % of total curcumin; Concentration in serum ([2]; C3H/HeJ, 30 min after oral 500 mg/kg curcumin, mean (SEM)): nd (≤0.01) μM; Absolute and relative amounts of marrow aglycone curcumin lower in HeJ vs BL/6J ([2]; oral 500 mg/kg curcumin, 30 min): 59–65%; Aglycone curcumin as share of circulating total curcumin ([3]; BL/6J serum, IP curcumin): < 4%; Aglycone curcumin as share of total in ex vivo bone marrow suspensions ([3]; BL/6J, IP curcumin): 51 % of total; Bone marrow aglycone curcumin (% of total curcumin) lower vs BL/6J ([3]; HeJ mice, IP curcumin): 73%; Bone marrow aglycone curcumin (% of total curcumin) decrease vs BL/6J ([3]; mps/mps mice, IP curcumin): 88%; Increase of circulating curcumin concentrations vs BL/6J ([3]; mps/mps mice, IP curcumin): 3.2 fold; Concentration in serum ([3]; mps/mps, 20 min after IP 100 mg/kg curcumin, mean (SEM)): 22.8 (6.9)^a,b μM

Q: For `Cc1cc(=O)oc2cc(O[C@@H]3O[C@H](C(=O)O)[C@@H](O)[C@H](O)[C@H]3O)ccc12` [glucuronidated 4-MU, 4-methylumbelliferyl-glucuronide], which “Rate of cleavage by GUSB” value (recombinant human GUSB) is on record?
A: 2.64 nmol 4-MU/pmol enzyme/min

Q: And the “Rate of cleavage by KL” value (recombinant human KL; without effect)?
A: < 0.007 nmol 4-MU/nmol enzyme/min

Q: What about the “Rate of cleavage by HPSE” value (recombinant human HPSE; without effect) of the same molecule?
A: < 0.007 nmol 4-MU/nmol enzyme/min

Q: Which “Rate of cleavage by GUSB” value (recombinant human GUSB) does the source give for `O=C1OC(c2ccc(O)cc2)(c2ccc(O[C@@H]3O[C@H](C(=O)O)[C@@H](O)[C@H](O)[C@H]3O)cc2)c2ccccc21` (stereo partly shown) [glucuronidated PheP, Phenolphthalein-glucuronide] here?
A: 23.5 nmol PheP/nmol enzyme/min

Q: And the “Rate of cleavage by KL” value (recombinant human KL)?
A: 1.0 nmol PheP/nmol enzyme/min

Q: And the “Rate of cleavage by HPSE” value (recombinant human HPSE)?
A: 0.14 nmol PheP/nmol enzyme/min

Q: For `O.O=C(O)[C@@H](O)[C@H]1OC(=O)[C@H](O)[C@H]1O` [saccharolactone, D-Saccharic acid 1,4-lactone monohydrate], which “Aglycone curcumin levels in marrow suspensions after in vivo inhibitor treatment” value (GUSB [4]) is on record?
A: no longer detectable

Q: And the “Effect on serum levels of aglycone curcumin” value (GUSB [4]; data not shown)?
A: unchanged

Q: And the “Aglycone curcumin in marrow suspensions with inhibitor added ex vivo” value (GUSB [5])?
A: not detected

Q: And the “Effect on deconjugation of GC in marrow-conditioned media” value (GUSB [6])?
A: inhibitable
